Screens deposited in PubChem by Broad Institute.
FGF22 binding = binders of recombinant human FGF22 by thermal shift | Q9HCT0 | SYPRO orange fluorescence; percent of sucrose octasulfate shift, DMSO zero | activity (Tm shift, normalised), % at 9.99 µM | hit rate 1.5% among 340,000 | AID 651658;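 active = mean Tm shift, scaled 0 neutral to 100 positive control, at about 1.3% or above, every replicate too, limit read from the data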
CFTR F508del cor = CFTR F508del correction in bronchial cells | CFBE cells, YFP halide quenching; stimulated with forskolin plus potentiator P3; % fluorescence drop versus neutral controls | activity (quench increase), % at 7.58 µM | hit rate 0.36% among 350,000 | AID 720511;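 active = mean added fluorescence quench of at least 8% versus neutral control, with both replicates also reaching 8%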;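 note: cells transiently co-express mutant CFTR-F508del with the halide-sensitive YFP; corrector assay measuring rescue of mutant channel to the surface after 24 h compound exposure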
DENV2 CPE = inhibitors of DENV2 cytopathic effect. CPE inhibition, % at 9.99 µM. hit rate 1.7% among 350,000. AID 651640. DENV2-infected cells, cytopathic effect rescue, plate reader; in the data active = CPE inhibition above about 20%, passing the limit was not always enough; tested in BHK-21 cells
E-sel inducer = induces E-selectin expression in human endothelial cells | P16581 | HUVEC E-selectin immunofluorescence imaging; normalized: neutral wells 0, TNF-alpha wells 100 | activation, % at 7.58 µM | hit rate 0.37% among 260,000 | AID 686992;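 active = mean E-selectin-positive cell signal at least 10% of the positive control, reached in at least 60% of replicates, without over 20% cell loss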
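Test system: HUVEC; input: 3,000 HUVEC/well; measured by: immunofluorescence imaging; read-out: % PE-positive cells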
ERAP1 inh = ERAP1 (human) enzyme inhibition; recombinant ERAP1, Leu-AMC fluorescence, 60 min; inhibition, % at 10.7 µM; hit rate 0.15% among 340,000; AID 652197;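 active = mean replicate inhibition of at least 30%, or all replicates individually reaching that 30% level; inactive = mean below 30% and not every replicate reaching it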
Large screens that a line does not name were inactive; ! = a repeat was not active. An excerpt weighted towards active compounds, which were near 3.7% of everything screened.

O=C(CC(C(=O)O)P(=O)(c1ccccc1)c1ccccc1)c1ccccc1 (stereo not drawn)	FGF22 binding 43
COc1ccc2[nH]cc(CCNS(=O)(=O)Cc3ccccc3)c2c1	FGF22 binding 43.2 (no result: E-sel inducer)
CC(C)=CC(=O)Nc1ccc(OCc2ccccc2)cc1	FGF22 binding 74 (no result: DENV2 CPE, E-sel inducer)
C[C@H]1CCCCO[C@@H](CN(C)C(=O)Nc2ccc(C(F)(F)F)cc2)[C@@H](C)CN([C@@H](C)CO)C(=O)c2cc(NC(=O)Nc3ccc4c(c3)OCO4)ccc2O1	CFTR F508del cor 8.1
Cc1ccc(N(CC(=O)N/N=C/c2cccnc2)S(=O)(=O)c2ccccc2)cc1	FGF22 binding 44
CCN(CC)CCNC(=O)c1cc2c(=O)n(CC)c3ccccc3c2s1	E-sel inducer 63.2
COCC(=O)Nc1ccc2c(c1)OC[C@H](C)NC[C@@H](C)[C@@H](OC)CN(C)C2=O	DENV2 CPE 24 (no result: CFTR F508del cor)
CN1C(=O)c2cc(NC(=O)C3CC3)ccc2OC[C@@H]2O[C@H](CC(=O)NCCN3CCCC3)CC[C@@H]21	none
C[C@H]1CCCCO[C@H](CN(C)C(=O)NC2CCCCC2)[C@@H](C)CN([C@@H](C)CO)C(=O)c2cc(NS(=O)(=O)c3ccc(F)cc3)ccc2O1	DENV2 CPE 24 (no result: E-sel inducer)
C[C@H](O)C#Cc1cnc2c(c1)C(=O)N([C@H](C)CO)C[C@H](C)[C@H](CN(C)C(=O)Nc1ccc(F)cc1)O2	none
CCN(C[C@H]1N[C@@](C)(C(=O)OC)[C@H]2C(=O)N(C)C(=O)[C@@H]12)C(=O)Nc1ccc(F)cc1	none (no result: E-sel inducer)
C[C@H](CO)N1C[C@H](C)[C@@H](CN(C)C(=O)Nc2ccc(C(F)(F)F)cc2)OCCCC[C@H](C)Oc2ccc(NC(=O)Nc3ccc(F)cc3)cc2C1=O	CFTR F508del cor 9.3
Cc1ccc(C(=O)Nc2cccc(C(F)(F)F)c2)cc1NC(=O)c1c[nH]c2cc(C(F)(F)F)ccc2c1=O	FGF22 binding 44 (no result: DENV2 CPE)
CN1CCCC1c1cccnc1 (stereo not drawn)	DENV2 CPE 117 (no result: E-sel inducer)
C[C@@H]1CCCCO[C@H](CN(C)S(=O)(=O)c2ccc(F)cc2)[C@@H](C)CN([C@@H](C)CO)C(=O)c2cc(NC(=O)Nc3cccc4ccccc34)ccc2O1	none
COc1ccc(NC(=O)N(C)C[C@H]2Oc3c(NC(=O)Nc4ccc(F)cc4)cccc3C(=O)N([C@H](C)CO)C[C@@H]2C)cc1	none
COc1ccc(S(=O)(=O)N2C[C@H](O)COC[C@H]3O[C@H](CC(=O)NCCCN(C)C)CC[C@@H]32)cc1	DENV2 CPE 21
Cc1nn(CC(=O)c2cccc(Cl)c2)c(C)c1[N+](=O)[O-]	FGF22 binding 43
COc1ccccc1S(=O)(=O)N(C)C[C@@H]1Oc2cc(C#CCC(C)C)ccc2S(=O)(=O)N([C@H](C)CO)C[C@H]1C	DENV2 CPE inconclusive (no result: E-sel inducer)
CCOC(=O)C1(Cc2ccccc2)CCN(Cc2cccc3nccnc23)CC1	FGF22 binding 43.8 (no result: E-sel inducer)
C[C@H](CO)N1C[C@H](C)[C@@H](CN(C)CC2CC2)OCCCC[C@H](C)Oc2ccc(NC(=O)CCC(F)(F)F)cc2C1=O	none
O=C1C2C3C=CC(CC3)C2C(=O)N1/N=C/c1ccco1 (stereo not drawn)	FGF22 binding 44 (no result: E-sel inducer)
CCNC(=O)C[C@@H]1CC[C@H]2[C@@H](COc3ccc(NC(=O)c4cscn4)cc3C(=O)N2C)O1	none
COC(=O)c1noc(C)c1-c1ccnn1C(=O)c1ccc(C)cc1	E-sel inducer 28.9 (no result: ERAP1 inh)
COc1ccc(S(=O)(=O)Nc2ccc3c(c2)CC(=O)N([C@H](C)CO)C[C@H](C)[C@@H](CN(C)CC2CCCCC2)O3)cc1	none
COc1cc(/C=N/Nc2nc(=O)[nH]nc2C)cc(OC)c1O	none (no result: E-sel inducer)
COc1cc(C2NCC(c3ccc(Cl)cc3Cl)c3c2[nH]c2ccccc32)cc(OC)c1OC (stereo not drawn)	DENV2 CPE inconclusive (no result: E-sel inducer)
COc1ccc(NC(=O)C2C3C=CC(C3)C2C(=O)O)cc1 (stereo not drawn)	none
CN(NC(=O)c1ccco1)c1nc2ccccc2nc1C(F)(F)F	FGF22 binding 43 (no result: E-sel inducer)
CN1C[C@@H]2C[C@@H](c3cccn3-c3nccs3)N3CCC[C@@]23C1=O	FGF22 binding 43, DENV2 CPE inconclusive (no result: E-sel inducer)
COc1ccccc1-c1cn(CC[C@@H]2CC[C@H](NC(=O)NC(C)C)[C@@H](CO)O2)nn1	none
COc1ccc2c3c(n(C)c2c1)[C@@H](CO)N(C(=O)c1ccc(F)cc1)CC31CCN(CC2CCOCC2)CC1	none
C=CCN=c1scc(-c2ccccc2)n1/N=C/c1ccccn1	CFTR F508del cor 8.4!, DENV2 CPE inconclusive
CO[C@@H]1CN(C)C(=O)c2ccc(NC(=O)c3ccc(Oc4ccccc4)cc3)cc2OC[C@@H](C)N(C(C)=O)C[C@H]1C	none (no result: FGF22 binding, DENV2 CPE, ERAP1 inh)
C[C@@H]1CCCCO[C@H](CN(C)C(=O)NC2CCCCC2)[C@H](C)CN([C@H](C)CO)C(=O)c2cc(NC(=O)C3CCCCC3)ccc2O1	none
C[C@H]1CN([C@@H](C)CO)C(=O)Cc2cc(NC(=O)Nc3ccc4c(c3)OCO4)ccc2O[C@H]1CN(C)C(=O)Nc1ccc(F)cc1	none (no result: ERAP1 inh)
COc1ccc(S(=O)(=O)N2C[C@@H](O)COC[C@@H]3O[C@H](CC(=O)NCCCN(C)C)CC[C@H]32)cc1	none
Cc1nc2sc(-c3ccccc3)cc2c(=O)n1N	none (no result: E-sel inducer)
C[C@@H]1CN([C@H](C)CO)C(=O)c2cc(NC(=O)Nc3ccc(F)cc3)ccc2O[C@@H](C)CCCCO[C@@H]1CN(C)Cc1ccc2c(c1)OCO2	DENV2 CPE 23
O=C(C1CC1)N1CC(=O)N2[C@@H](CO)[C@H](c3ccc(C#CCc4ccccc4)cc3)[C@@H]2C1	DENV2 CPE 45 (no result: FGF22 binding)
C[C@H](CO)N1C[C@H](C)[C@@H](CN(C)Cc2ccccc2)Oc2ccc(NC(=O)CCN3CCOCC3)cc2C1=O	none (no result: E-sel inducer)
O=C(C[C@H]1CC[C@H]2[C@@H](COC[C@@H](O)CN2C(=O)c2cccnc2)O1)NC1Cc2ccccc2C1	none
C[C@@H]1CCCCO[C@@H](CN(C)Cc2ccc3c(c2)OCO3)[C@H](C)CN([C@@H](C)CO)C(=O)c2cc(NS(=O)(=O)c3cccs3)ccc2O1	DENV2 CPE 112.1! (no result: ERAP1 inh)
COCC(=O)Nc1ccc2c(c1)OC[C@@H](C)NC[C@H](C)[C@@H](OC)CN(C)C2=O	none (no result: CFTR F508del cor)
O=C(C[C@@H]1CC[C@H]2[C@@H](COC[C@@H](O)CN2Cc2ccc3c(c2)OCO3)O1)N1CCOCC1	DENV2 CPE 30
O=C(C[C@@H]1C[C@@H]2c3cc(NC(=O)Nc4ccccc4F)ccc3O[C@@H]2[C@@H](CO)O1)NC1CCCC1	none
CSCCC(NS(=O)(=O)c1cccs1)C(=O)NCc1ccccc1 (stereo not drawn)	DENV2 CPE 35.7 (no result: CFTR F508del cor)
COc1cccc(C(=O)N2C[C@H]3[C@@H](c4ccccc42)[C@H](CO)N3Cc2ccccc2Cl)c1	none
Cc1c(Nc2ccc(C=O)cc2)c(=O)n(-c2ccccc2)n1C	FGF22 binding 42.9 (no result: E-sel inducer)
COC(=O)C[C@H]1C[C@H]2c3cc(NC(=O)C4CCOCC4)ccc3O[C@H]2[C@H](CO)O1	DENV2 CPE 46 (no result: E-sel inducer)
CO[C@@H]1CN(C)C(=O)c2cc(NC(=O)c3ccc4c(c3)OCO4)ccc2OC[C@@H](C)N(CC2CC2)C[C@@H]1C	DENV2 CPE 77
CC(C)N1CCN(Cc2ccc(-c3ccccc3)cc2)CC1CCO (stereo not drawn)	none
